HSP90 refold inh: HSP90 inhibitors, primary screen, cell lysate, luminescence | 290,000 compounds, 0.91% hits | Rabbit reticulocyte lysate, luciferase refolding luminescence, 3 h | inhibition, % at 5.6 µM | AID 1789, 2009;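 active = inhibition above the screen-wide mean plus 3 SD, computed separately per campaign, cut at about 16% in these data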;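 note: 0% = DMSO wells and 100% = 60 µM geldanamycin wells; inhibitors lower the luminescence because luciferase stays unfolded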
HSF-1 act: HSF-1 activators, primary screen, NIH3T3-HGL cells, MG132 stress, luminescence, single point | NIH3T3-HGL HSF-1 luciferase reporter, 8 h; 100% = twice DMSO control signal | activation, % at 9 µM | 300,000 compounds, 1.7% hits | AID 504408, 2011;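 active = mean replicate activation of at least 50% with a set share of replicates each reaching 50%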;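 note: 0% = median of the neutral control wells and 100% = twice that signal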
Hep lipid drop: inhibitors of hepatocyte lipid droplet formation, primary screen, imaging, high-throughput imaging, BODIPY stain | 240,000 compounds, 0.4% hits | AML12 mouse hepatocytes, oleate lipid droplets | inhibition, % at 6.5 µM;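 active = lipid droplet intensity inhibited by at least 50%, with more than 500 cells counted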
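System: AML12 hepatocytes (mouse). Probe or stimulus: oleic acid at 100 µM to induce lipid droplet formation. Times: overnight treatment with compound plus oleate. Detection: Image-based BODIPY and DAPI two-channel analysis. Evaluation: percent inhibition of filter-corrected integrated lipid droplet intensity per well.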
HSF1 inh: HSF1 inhibitors in luciferase reporter cells, primary screen, cell-based, NIH3T3, luminescence. NIH3T3-HGL HSE-luciferase, MG132-induced, luminescence 8 h; hits give low values. activity change, negative = inhibition, % at 7.5 µM (by protocol). 300,000 compounds, 0.77% hits. AID 2098, 2009;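 active = more than half of replicate wells show activity change below -50%, luminescence cut by over half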;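 note: luciferase reports HSF-1 transcriptional activity via heat shock element; 0% = median of DMSO wells and -100% = zero luminescence signal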
HCV NS3 hel inh: inhibitors of HCV NS3 helicase, primary screen, biochemical, Cy5 molecular beacon fluorescence | Hepatitis C virus NS3 helicase | NS3 helicase DNA unwinding | inhibition, % at 10.9 µM | 290,000 compounds, 0.56% hits;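 active = inhibition above the mean of all tested compounds plus 3 SD, set per campaign, cut at about 35% in these data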;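 note: 0% = DMSO wells and 100% = thioflavine S control wells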
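Test system: hepatitis C virus NS3 helicase domain fragment enzyme. Also added: annealed dual-labelled DNA beacon duplex, ATP-started. Timing: 60 min unwinding reaction at 25 °C after ATP addition. Technique: Cy5 fluorescence. Measure: % inhibition of unwinding.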
Active calls of the source: *; x = not tested or not shown. Hits are enriched below; roughly 3.8% of the tested compounds scored in any of these assays.

SMILES	HSP90 refold inh	HSF-1 act	Hep lipid drop	HSF1 inh	HCV NS3 hel inh
CCOc1ccc2nc(SCC(=O)c3cccs3)sc2c1	-1.9	60.9*	-15.1	35.0	-5.3
COc1ccc(-n2c(=S)[nH]c3cc(C(=O)Nc4ccc(F)cc4)ccc3c2=O)c(OC)c1	0.3	87.3*	-5.2	67.9	7.8
CN(C)c1ccc(C2Nc3ccccc3C(=O)N2CCCN2CCOCC2)cc1 (stereo not drawn)	3.5	-73.6	10.1	-68.1*	-33.0
COc1ccc2c(c1)C(=O)N(c1ccccc1C)C(=O)C2(C)C	-0.6	-2.5	-18.2	-5.3	7.8
Cc1cccc(NC(=O)c2ccc(COc3ccc4ccccc4c3)o2)n1	8.9	67.9*	3.9	51.0	-10.5
Cc1nc2cc(NCc3nc4ccccc4n3Cc3ccccc3)ccc2n1C	16.4*	-4.5	x	6.6	-82.5
CC(C)N(Cc1cc2ccccc2[nH]c1=O)C(=O)c1cccc([N+](=O)[O-])c1	-5.3	-0.1	-19.2	-1.5	3.8
O=C1CC(c2ccc(Cl)c([N+](=O)[O-])c2)c2ccc3ccccc3c2N1 (stereo not drawn)	1.5	-72.3	-16.8	-64.8*	-1.4
Cc1nn(C(C)C(=O)NCCCN2CCCCCC2)c(=O)c2cc3sccc3n12 (stereo not drawn)	-5.1	5.2	-37.2	-0.8	-33.3
CCCNC(=O)c1nnsc1S(=O)c1ccc(Cl)cc1 (stereo not drawn)	3.1	-95.5	0.5	-95.8*	-13.9
COc1ccc(CNc2nc3c(c(=O)[nH]c(=O)n3C)n2Cc2ccccc2C)cc1	-0.7	-78.5	x	-68.5*	-7.0
COc1ccc2[nH]cc(CCNC(=O)C3CCCCC3)c2c1	4.4	-10.2	16.8	5.6	-3.8
N#CC1(NC(=O)COC(=O)c2ccccc2[N+](=O)[O-])CCCCC1	x	16.4	x	10.7	x
NCCCC(=O)O	0.9	-75.8	-2.0	-70.4*	18.1
CNc1nc(-c2ccc3c(c2)CCN3C(=O)c2cccc(F)c2)cs1	11.2	5.0	5.0	-1.4	-9.9
Cn1c(=O)c(C(=O)CN2CC(=O)Nc3ccccc32)c(N)n(Cc2ccccc2)c1=O	8.4	-9.5	-0.9	0.9	-0.1
COc1ccc(F)cc1S(=O)(=O)NCCCn1ccnc1	1.1	-3.4	-2.7	-6.1	-2.5
COc1ccccc1Nc1nc(N)nc(CSc2nc(C)cc(C)n2)n1	-0.8	33.3	x	7.1	-3.2
Cc1ccc(-n2cnc(=O)c3cccnc32)cc1	-0.3	3.0	x	-0.6	5.3
O=C(CCC1CCCCC1)Nc1ccccc1O	-0.2	58.9*	-9.2	45.3	4.3
CCn1c(-c2ccsc2)nc2c1c(=O)[nH]c(=O)n2Cc1ccccc1	1.1	55.7*	x	22.4	-2.8
CN1CCN(C(=O)C2=C[C@@H](c3ccccc3)C[C@@H](OCc3ccc(CO)cc3)O2)CC1	6.8	-19.2	2.5	-1.0	4.5
Cc1cc(O)c(-c2cc(C(=O)Nc3cccnc3)[nH]n2)cc1C	-0.8	63.6*	-5.8	33.1	-5.5
CC(C)NS(=O)(=O)c1ccc(NCCCn2ccnc2)c([N+](=O)[O-])c1	6.5	6.9	-7.7	-13.2	3.5
Cc1ccc(S(=O)(=O)N(C)c2ccc(C)c([N+](=O)[O-])c2)cc1	3.4	70.0*	-19.4	30.2	1.8
SMILES	HSP90 refold inh	HSF-1 act	Hep lipid drop	HSF1 inh	HCV NS3 hel inh
COc1ccc(/C=N/NC(=O)c2ccc3c(c2)OCCO3)cc1[N+](=O)[O-]	-1.8	-76.3	32.9	-79.6*	15.9
Cn1c(C(=O)N2CCc3ccccc3C2)cc2oc3ccccc3c21	-3.3	65.9*	-7.2	41.5	-8.4
Cc1ccnc(SCC(=O)N2CCN(c3ccccc3)CC2)n1	-0.1	-2.6	-6.4	-10.2	-4.4
Cc1ccc(OCC(=O)Nc2ccc(N3CCN(S(C)(=O)=O)CC3)cc2)cc1C	-3.2	60.8*	-0.2	35.3	2.6
O=S(=O)(NCCO)c1ccc2c(c1)Cc1cc(S(=O)(=O)NCCO)ccc1-2	-0.8	4.1	x	-2.3	11.6
COc1ccccc1N1CCN(CC(O)COCCOc2ccc(Br)cc2)CC1 (stereo not drawn)	1.8	28.5	-5.5	8.0	-47.7
CCN(CC)CCCN1C(=O)c2oc3ccccc3c(=O)c2C1c1cccc(OC)c1OC (stereo not drawn)	-1.2	67.4*	x	30.8	2.1

Screening results: PubChem, several laboratories
